Data from publication PMC8542630 (Cell chemical biology, 2021).
Read-outs that look alike come from different tables or passages of the source.

Columns and labels:
[1] = biological target: T1, Hs-dynein 1 (Homo sapiens, UniProt Q14204); experiment: Radioactive ATPase assay, basal ATPase activity of Hs-dynein 1; format: biochemical; settings: for Inhibition of Hs-dynein 1 basal ATPase activity (in words): compounds tested at 20 μM, 1 mM MgATP, no microtubules, n=2
How it was run: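 Hs-dynein 1 motor construct (N-terminal His6, aa 1320–4646) at 30 nM, without microtubules. Radioactive ATPase reaction ran for 45 min with test compound. Percent inhibition was obtained by normalising the ATPase rate with compound to DMSO control.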

[2] = biological target: T1, Hs-dynein 1; experiment: Radioactive ATPase assay, microtubule-stimulated ATPase activity of Hs-dynein 1; format: biochemical
How it was run: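 Radioactive ATPase assay with Hs-dynein 1 (His6, aa 1320–4646; 30 nM) in the presence of microtubules. Reaction time was 45 min, and rates with test compound were normalised to DMSO control.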

[3] = biological target: T2, GFP-Sc-Dyn (Saccharomyces cerevisiae, UniProt P36022); experiment: NADH-coupled steady-state ATPase assay, GFP-Sc-Dyn basal ATPase; format: biochemical, S. cerevisiae
[4] = biological target: Sc-Dyn-lyso (Saccharomyces cerevisiae, UniProt P36022); experiment: NADH-coupled steady-state ATPase assay, Sc-Dyn-lyso; format: biochemical, S. cerevisiae
How it was run: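 Ten-dose DMSO serial dilution of test compound (stock top 4 mM) was preincubated 10 min at RT. MgATP (10 mM stock) started the reaction, and NADH fluorescence slopes were converted via an ADP standard curve.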

[5] = biological target: Xl-katanin (Xenopus laevis, UniProt Q9PUL2); experiment: NADH-coupled steady-state ATPase assay, Xl-katanin; format: biochemical, X. laevis; settings: 20 μM, 1 mM MgATP
How it was run: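 Recombinant Xl-katanin (50 nM; E. coli, MBP-trap, MonoQ and gel filtration) in 25 mM K-HEPES pH 7.5, 70 mM KCl, 20 mM (NH4)2SO4, 5 mM MgCl2, 2.5 mM DTT, 0.01% Triton X-100 plus NADH-coupled regeneration mix. After 10 min RT preincubation with test compound, MgATP started the reaction. The fluorescence decrease rate (340/440 nm) was converted to ATPase rate using an ADP standard curve.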

[6] = biological target: Mm-VCP/p97 (Mus musculus, UniProt Q01853); experiment: NADH-coupled steady-state ATPase assay, Mm-VCP/p97; format: biochemical, M. musculus; settings: 20 μM, 1 mM MgATP
[7] = biological target: T3, Hs-FIGL1 (Homo sapiens, UniProt Q6PIW4); experiment: NADH-coupled steady-state ATPase assay, Hs-FIGL1; format: biochemical, H. sapiens; settings: read-out: Inhibition of ATPase activity, Hs-FIGL1
T3 sequence (Q6PIW4 288-674): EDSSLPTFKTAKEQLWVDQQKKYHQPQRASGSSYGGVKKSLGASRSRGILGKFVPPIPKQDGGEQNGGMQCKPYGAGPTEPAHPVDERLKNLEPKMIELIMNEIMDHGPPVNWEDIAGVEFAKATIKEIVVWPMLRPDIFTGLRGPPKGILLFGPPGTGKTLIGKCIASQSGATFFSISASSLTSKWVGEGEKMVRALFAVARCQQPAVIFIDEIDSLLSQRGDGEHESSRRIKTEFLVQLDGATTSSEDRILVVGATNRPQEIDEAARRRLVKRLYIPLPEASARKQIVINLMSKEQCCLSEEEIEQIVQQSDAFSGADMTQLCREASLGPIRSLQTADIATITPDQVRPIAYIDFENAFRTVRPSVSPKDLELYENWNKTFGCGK
How it was run: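 Recombinant Hs-FIGL1 (50 nM; E. coli-expressed) in 25 mM Na-MES pH 6.5, 70 mM KOAc, 20 mM (NH4)2SO4, 5 mM Mg(OAc)2, 1 mM TCEP, 0.01% Triton X-100, with NADH/PEP/pyruvate kinase/lactate dehydrogenase coupling system. Protein preincubated 10 min at RT with test compound, then MgATP added. NADH fluorescence (ex 340, em 440 nm) slope converted to ATPase rate with an ADP standard curve.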

[8] = biological target: Dm-spastin (Drosophila melanogaster, UniProt Q8I0P1, DEL311-372); experiment: NADH-coupled steady-state ATPase assay, Dm-spastin; format: biochemical, D. melanogaster; settings: 20 μM, 1 mM MgATP
[9] = biological target: GFP-Sc-Dyn V2391S/M2732S (AAA3_V-S/AAA4_M-S) (Saccharomyces cerevisiae, UniProt P36022, M2732S/V2391S); experiment: Microscale thermophoresis; format: binding; settings: read-out: EC50, AMPPNP binding to AAA3_V-S/AAA4_M-S (MST); mean ± 95% CI, n=3
[10] = biological target: T2, GFP-Sc-Dyn; experiment: Microscale thermophoresis; format: binding, S. cerevisiae
[11] = biological target: T1, Hs-dynein 1; settings: read-out: IC50, inhibition of Hs-dynein 1; ref Steinman et al., 2017; cited from earlier work
[12] = biological target: T4, Sc-Dyn-lyso (Saccharomyces cerevisiae, UniProt P36022); experiment: Microscale thermophoresis; format: binding, S. cerevisiae; settings: n=2, negative control
T4 sequence (P36022 1758-2992 limits assumed): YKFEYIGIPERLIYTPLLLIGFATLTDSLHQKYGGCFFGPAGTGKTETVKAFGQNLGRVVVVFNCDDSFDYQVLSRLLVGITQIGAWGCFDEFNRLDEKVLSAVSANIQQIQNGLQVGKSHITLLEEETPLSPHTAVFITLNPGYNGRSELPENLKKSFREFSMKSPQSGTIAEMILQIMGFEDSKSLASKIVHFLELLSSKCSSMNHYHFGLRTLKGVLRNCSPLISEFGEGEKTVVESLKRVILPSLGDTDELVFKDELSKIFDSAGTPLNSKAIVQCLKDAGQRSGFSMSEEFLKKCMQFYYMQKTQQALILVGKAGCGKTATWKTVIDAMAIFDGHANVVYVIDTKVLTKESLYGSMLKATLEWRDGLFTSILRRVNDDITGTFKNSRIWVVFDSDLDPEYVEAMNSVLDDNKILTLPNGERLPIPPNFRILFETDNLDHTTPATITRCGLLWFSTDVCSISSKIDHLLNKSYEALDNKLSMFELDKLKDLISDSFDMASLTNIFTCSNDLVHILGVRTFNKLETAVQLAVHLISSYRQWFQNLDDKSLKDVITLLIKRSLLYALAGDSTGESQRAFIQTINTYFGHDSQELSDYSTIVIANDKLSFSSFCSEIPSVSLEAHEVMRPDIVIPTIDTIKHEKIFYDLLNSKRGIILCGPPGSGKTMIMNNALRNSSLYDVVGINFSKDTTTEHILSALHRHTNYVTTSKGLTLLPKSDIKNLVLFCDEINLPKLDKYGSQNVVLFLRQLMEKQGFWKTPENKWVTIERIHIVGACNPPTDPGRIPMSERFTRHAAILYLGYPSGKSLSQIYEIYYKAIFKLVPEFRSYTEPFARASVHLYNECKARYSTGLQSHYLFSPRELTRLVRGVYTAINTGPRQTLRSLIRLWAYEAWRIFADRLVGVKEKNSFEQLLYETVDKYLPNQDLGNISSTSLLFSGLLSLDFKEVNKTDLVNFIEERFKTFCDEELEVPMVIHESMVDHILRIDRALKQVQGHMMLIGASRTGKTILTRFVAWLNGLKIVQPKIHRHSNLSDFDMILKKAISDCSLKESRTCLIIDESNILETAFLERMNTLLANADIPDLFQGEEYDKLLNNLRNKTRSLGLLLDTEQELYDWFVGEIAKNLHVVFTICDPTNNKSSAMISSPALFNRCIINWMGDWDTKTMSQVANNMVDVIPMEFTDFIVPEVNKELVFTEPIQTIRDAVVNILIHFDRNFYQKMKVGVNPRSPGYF
T4 sequence (P36022 3301-4092 limits assumed): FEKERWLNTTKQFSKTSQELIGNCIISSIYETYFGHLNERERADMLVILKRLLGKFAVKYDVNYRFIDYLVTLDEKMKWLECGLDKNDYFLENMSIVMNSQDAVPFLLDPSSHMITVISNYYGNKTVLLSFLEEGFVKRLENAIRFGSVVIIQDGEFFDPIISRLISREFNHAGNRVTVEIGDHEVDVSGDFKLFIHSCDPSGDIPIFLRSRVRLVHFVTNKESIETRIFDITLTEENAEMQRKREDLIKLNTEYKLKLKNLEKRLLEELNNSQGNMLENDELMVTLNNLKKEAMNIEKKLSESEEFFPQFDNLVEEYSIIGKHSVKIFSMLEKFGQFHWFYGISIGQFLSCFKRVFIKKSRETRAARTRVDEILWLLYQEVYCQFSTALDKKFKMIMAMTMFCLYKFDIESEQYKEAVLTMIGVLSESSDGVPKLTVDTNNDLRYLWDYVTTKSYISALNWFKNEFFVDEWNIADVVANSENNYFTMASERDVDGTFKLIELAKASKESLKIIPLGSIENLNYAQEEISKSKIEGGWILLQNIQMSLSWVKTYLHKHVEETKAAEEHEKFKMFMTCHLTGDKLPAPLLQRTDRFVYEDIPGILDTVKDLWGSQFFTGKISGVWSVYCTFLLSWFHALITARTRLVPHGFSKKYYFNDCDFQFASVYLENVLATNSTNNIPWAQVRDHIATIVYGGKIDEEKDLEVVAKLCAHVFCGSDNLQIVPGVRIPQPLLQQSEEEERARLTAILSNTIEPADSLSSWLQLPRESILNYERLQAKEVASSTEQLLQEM

[13] = biological target: Sc-DynGST (Saccharomyces cerevisiae, UniProt P36022); experiment: Single-molecule motility assay; format: biochemical, S. cerevisiae; settings: single-molecule
[14] = biological target: T2, GFP-Sc-Dyn; experiment: Microtubule gliding assay; format: biochemical, S. cerevisiae; settings: 25 μM compound
[15] = biological target: T1, Hs-dynein 1; settings: ref Steinman et al., 2017; cited from earlier work

Sc-DynGST, sequence (P36022 1219-4092 limits assumed): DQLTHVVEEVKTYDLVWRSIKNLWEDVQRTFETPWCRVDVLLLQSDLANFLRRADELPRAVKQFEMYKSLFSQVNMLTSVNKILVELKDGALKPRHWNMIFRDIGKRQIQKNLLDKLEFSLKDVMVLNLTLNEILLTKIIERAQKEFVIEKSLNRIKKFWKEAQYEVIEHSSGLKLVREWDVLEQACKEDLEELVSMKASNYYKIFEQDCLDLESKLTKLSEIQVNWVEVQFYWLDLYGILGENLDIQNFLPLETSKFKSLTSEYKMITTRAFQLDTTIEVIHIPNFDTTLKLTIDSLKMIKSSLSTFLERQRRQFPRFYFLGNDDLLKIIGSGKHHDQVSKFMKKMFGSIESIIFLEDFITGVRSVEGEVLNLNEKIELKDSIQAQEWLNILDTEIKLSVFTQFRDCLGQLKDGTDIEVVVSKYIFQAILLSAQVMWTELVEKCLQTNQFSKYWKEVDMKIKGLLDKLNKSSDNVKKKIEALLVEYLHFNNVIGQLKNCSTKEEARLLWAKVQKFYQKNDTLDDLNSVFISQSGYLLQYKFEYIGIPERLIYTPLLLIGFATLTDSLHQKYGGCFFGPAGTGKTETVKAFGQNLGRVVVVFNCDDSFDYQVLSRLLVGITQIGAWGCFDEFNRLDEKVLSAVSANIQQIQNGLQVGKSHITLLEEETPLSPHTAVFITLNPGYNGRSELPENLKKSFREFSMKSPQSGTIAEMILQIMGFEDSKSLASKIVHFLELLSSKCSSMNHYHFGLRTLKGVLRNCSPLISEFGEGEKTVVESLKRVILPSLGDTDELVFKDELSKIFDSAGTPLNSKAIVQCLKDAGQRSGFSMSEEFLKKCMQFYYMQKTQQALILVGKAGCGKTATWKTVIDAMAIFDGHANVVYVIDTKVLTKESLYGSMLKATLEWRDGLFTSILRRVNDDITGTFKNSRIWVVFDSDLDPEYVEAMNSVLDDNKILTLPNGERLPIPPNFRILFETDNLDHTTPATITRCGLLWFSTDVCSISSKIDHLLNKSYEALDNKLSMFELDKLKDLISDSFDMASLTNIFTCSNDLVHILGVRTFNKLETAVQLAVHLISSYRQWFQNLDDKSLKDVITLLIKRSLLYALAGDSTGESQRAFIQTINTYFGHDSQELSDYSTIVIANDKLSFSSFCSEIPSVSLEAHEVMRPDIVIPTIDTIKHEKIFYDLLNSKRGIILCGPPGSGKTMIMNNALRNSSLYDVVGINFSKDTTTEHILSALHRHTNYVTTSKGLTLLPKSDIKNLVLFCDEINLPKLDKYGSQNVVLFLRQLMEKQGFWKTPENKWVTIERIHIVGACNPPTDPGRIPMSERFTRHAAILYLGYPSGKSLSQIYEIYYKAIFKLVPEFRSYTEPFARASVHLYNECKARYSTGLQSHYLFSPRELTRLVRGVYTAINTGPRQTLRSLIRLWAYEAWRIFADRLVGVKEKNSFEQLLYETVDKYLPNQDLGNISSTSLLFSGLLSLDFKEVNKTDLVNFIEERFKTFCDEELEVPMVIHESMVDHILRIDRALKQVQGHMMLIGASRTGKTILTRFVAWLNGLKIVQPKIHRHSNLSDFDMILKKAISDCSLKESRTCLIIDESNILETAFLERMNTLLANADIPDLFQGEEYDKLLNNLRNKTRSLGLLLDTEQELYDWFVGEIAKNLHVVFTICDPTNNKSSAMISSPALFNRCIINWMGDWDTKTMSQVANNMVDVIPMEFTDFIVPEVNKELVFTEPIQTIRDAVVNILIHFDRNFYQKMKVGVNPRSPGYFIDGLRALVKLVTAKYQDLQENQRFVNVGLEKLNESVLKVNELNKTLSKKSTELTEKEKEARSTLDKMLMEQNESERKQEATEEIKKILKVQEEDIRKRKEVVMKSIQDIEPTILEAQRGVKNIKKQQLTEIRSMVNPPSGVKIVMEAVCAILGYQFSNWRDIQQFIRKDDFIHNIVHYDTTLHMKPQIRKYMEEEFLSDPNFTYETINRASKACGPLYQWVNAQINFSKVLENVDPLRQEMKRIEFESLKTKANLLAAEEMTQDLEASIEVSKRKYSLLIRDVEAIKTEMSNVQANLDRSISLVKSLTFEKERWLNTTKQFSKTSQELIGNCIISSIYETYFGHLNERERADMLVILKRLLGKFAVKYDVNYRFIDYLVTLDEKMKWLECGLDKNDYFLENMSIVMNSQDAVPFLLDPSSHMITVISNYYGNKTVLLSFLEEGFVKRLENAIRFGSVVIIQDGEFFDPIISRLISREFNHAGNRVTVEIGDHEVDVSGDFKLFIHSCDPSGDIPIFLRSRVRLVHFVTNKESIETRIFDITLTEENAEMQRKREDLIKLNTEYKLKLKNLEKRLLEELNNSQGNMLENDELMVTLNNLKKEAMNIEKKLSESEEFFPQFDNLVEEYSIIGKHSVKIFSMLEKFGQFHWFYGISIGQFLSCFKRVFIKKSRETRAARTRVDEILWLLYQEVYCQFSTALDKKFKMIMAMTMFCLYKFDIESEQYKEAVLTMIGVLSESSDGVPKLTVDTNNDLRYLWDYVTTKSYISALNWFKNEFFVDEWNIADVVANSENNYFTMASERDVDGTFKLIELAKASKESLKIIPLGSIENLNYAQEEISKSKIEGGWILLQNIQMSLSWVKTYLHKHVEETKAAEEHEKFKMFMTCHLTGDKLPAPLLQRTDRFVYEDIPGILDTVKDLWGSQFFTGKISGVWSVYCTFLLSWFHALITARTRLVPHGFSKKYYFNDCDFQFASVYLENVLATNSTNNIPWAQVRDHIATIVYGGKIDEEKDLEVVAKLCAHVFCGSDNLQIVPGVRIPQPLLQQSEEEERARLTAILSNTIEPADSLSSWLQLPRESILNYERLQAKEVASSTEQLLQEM
T2 sequence (P36022 1219-4092): as the sequence (P36022 1219-4092 limits assumed) above
GFP-Sc-Dyn V2391S/M2732S (AAA3_V-S/AAA4_M-S), sequence (P36022 1219-4092 V2391S/M2732S): as the sequence (P36022 1219-4092 limits assumed) above, with V1173S, M1514S counted along it
Xl-katanin, sequence (Q9PUL2 whole entry): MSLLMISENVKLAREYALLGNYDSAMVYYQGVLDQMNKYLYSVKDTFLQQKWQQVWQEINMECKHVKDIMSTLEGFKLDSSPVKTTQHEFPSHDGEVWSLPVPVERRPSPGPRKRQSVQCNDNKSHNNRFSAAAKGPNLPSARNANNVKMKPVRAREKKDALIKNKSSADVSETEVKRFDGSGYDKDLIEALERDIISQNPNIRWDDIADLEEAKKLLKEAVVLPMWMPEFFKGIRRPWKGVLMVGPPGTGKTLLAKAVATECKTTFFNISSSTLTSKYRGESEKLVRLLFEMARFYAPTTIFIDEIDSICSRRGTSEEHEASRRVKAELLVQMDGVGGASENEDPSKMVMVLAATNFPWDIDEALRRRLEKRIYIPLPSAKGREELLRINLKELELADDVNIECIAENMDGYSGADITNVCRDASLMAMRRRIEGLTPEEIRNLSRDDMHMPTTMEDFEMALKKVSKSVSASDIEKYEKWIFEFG
Mm-VCP/p97, sequence (Q01853 whole entry): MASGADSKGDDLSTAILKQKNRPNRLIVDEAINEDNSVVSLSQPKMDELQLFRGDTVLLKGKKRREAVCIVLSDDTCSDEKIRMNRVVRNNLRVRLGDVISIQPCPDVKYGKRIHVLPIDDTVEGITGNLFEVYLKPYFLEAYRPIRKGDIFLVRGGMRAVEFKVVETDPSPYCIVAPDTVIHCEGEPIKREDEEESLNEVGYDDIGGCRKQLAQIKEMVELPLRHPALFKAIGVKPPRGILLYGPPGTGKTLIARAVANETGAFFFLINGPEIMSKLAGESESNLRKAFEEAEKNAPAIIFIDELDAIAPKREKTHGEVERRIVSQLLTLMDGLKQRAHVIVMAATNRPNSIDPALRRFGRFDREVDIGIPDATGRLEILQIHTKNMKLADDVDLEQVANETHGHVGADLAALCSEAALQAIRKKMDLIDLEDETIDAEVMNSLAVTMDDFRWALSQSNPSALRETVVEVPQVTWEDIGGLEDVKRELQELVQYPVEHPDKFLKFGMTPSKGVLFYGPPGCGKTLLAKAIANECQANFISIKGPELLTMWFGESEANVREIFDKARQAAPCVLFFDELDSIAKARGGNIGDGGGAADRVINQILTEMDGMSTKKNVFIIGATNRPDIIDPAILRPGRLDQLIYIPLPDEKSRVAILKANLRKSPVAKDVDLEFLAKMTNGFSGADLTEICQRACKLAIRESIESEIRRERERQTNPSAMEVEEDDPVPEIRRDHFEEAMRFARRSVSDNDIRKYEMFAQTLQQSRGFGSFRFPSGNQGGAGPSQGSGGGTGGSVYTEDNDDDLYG

## N#Cc1c(C2(c3ccc(Cl)cc3)CC2)nn2c(=O)c(Oc3ccccc3Cl)c[nH]c12 [compound 13, 6-(2-chlorophenoxy)-2-[1-(4-chlorophenyl)cyclopropyl]-7-oxo-4H-pyrazolo[1,5-a]pyrimidine-3-carbonitrile]
[1]
  Inhibition of Hs-dynein 1 basal ATPase activity (in words): less active

## N#Cc1c(C2(c3ccc(Cl)cc3)CC2)nn2c(=O)c(Oc3cccc(Cl)c3)c[nH]c12 [compound 19, 6-(3-chlorophenoxy)-2-[1-(4-chlorophenyl)cyclopropyl]-7-oxo-4H-pyrazolo[1,5-a]pyrimidine-3-carbonitrile]
[2]
  IC50: ~30 µM
[3]
  IC50: 10 ± 1.2 µM
[4]
  IC50: 14 ± 4.9 µM
[1]
  IC50: 17 ± 2.3 µM
  Inhibition of Hs-dynein 1 basal ATPase activity (in words): most active
[5]
  Reduction of ATPase activity, Xl-katanin: < 25%
[6]
  Reduction of ATPase activity, Mm-VCP: < 25%
[7]
  inhibition at 20 µM: ~85%
[8]
  Reduction of ATPase activity, Dm-spastin: < 25%

## Nc1ncnc2c1ncn2[C@@H]1O[C@H](COP(=O)(O)OP(=O)(O)NP(=O)(O)O)[C@@H](O)[C@H]1O [AMPPNP, adenylyl imidodiphosphate, reference compound]
[9]
  EC50: 180 ± 78 µM
[10]; read-out: EC50, AMPPNP binding to GFP-Sc-Dyn (MST), mean ± 95% CI, n=3, 60% MST power
  EC50: 25 ± 20 µM

## COc1cccc(Oc2c[nH]c3c(C#N)c(C4(c5ccc(Cl)cc5)CC4)nn3c2=O)c1 [compound 16, 2-[1-(4-chlorophenyl)cyclopropyl]-6-(3-methoxyphenoxy)-7-oxo-4H-pyrazolo[1,5-a]pyrimidine-3-carbonitrile]
[1]
  Inhibition of Hs-dynein 1 basal ATPase activity (in words): less active

## N#Cc1c(C2(c3ccc(Cl)cc3)CC2)nn2c1[nH]c(=O)c1cc(I)ccc12 [compound 2, dynapyrazole-A]
[11]
  IC50: ~10 µM

## N#Cc1c(C2(c3ccc(Cl)cc3)CC2)nn2c(=O)c(Oc3ccc(Cl)cc3)c[nH]c12 [compound 17, 6-(4-chlorophenoxy)-2-(1-(4-chlorophenyl)cyclopropyl)-7-oxo-4,7-dihydropyrazolo[1,5-a]pyrimidine-3-carbonitrile]
[1]
  Inhibition of Hs-dynein 1 basal ATPase activity (in words): less active

## COc1c[nH]c2c(C#N)c(C3(c4ccc(Cl)cc4)CC3)nn2c1=O [compound 6, 2-[1-(4-chlorophenyl)cyclopropyl]-6-methoxy-7-oxo-4H-pyrazolo[1,5-a]pyrimidine-3-carbonitrile]
[12]
  Binding to Sc-Dyn-lyso (MST, in words): did not bind
[1]
  Inhibition of Hs-dynein 1 basal ATPase activity (in words): does not inhibit
[13]
  Effect on landing rate (in words): not sensitive
[13]; 0-50 μM compound
  Effect on dynein processivity (run length) (in words): not sensitive
  Effect on dynein velocity (in words): not sensitive
[10]; control compound
  Binding to GFP-Sc-Dyn (MST, in words): could not detect binding
[14]
  Effect on microtubule gliding (in words): comparable to DMSO
[14]; 1% DMSO, 1 mM Mg-ATP, mean ± SD
  Microtubule gliding velocity, 30 minutes after treatment: 66 ± 21

## N#CC(=C(O)c1ccc(Cl)cc1Cl)c1nc2cc(Cl)ccc2c(=O)[nH]1 [compound 1, ciliobrevin D]
[15]
  Inhibition of dynein's basal ATPase activity (in words): does not
